According to ChEMBL document CHEMBL1795216, “Synthesis and biological evaluations of novel apocynin analogues” (Eur J Med Chem, 2011):
Active and inactive are the calls of the source. The rule behind the calls is not given here.

Key:
Assay type in all cases: functional, cell-based
[1] = test system: RAW264.7; assay: Inhibition of LPS-induced P67phox protein expression in mouse RAW264.7 cells up to 10 uM pretreated for 1 hr before LPS challenge by Western blot analysis
Method in brief: (§1)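 RAW 264.7 cells pretreated 1 h with compound at […], then stimulated with LPS […] for 24 h. Cytoplasmic extracts run on 12% SDS gel and transferred to PVDF. Membranes blocked in 5% nonfat milk/TBS, probed overnight at 4 °C with mouse anti-p67phox and β-actin (1:2000). HRP anti-mouse secondary 1 h at room temperature, ECL detection.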

[2] = test system: RAW264.7; assay: Protection against LPS-induced cytotoxicity in mouse RAW264.7 cells assessed as cell viability at 0.1 to 100 uM pretreated for 1 hr before LPS challenge measured after 24 hrs by MTT assay
Method in brief: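 RAW 264.7 cells seeded at 10⁴/well in 96-well plates and grown 24 h at 37 °C, 5% CO2. Pretreated with compounds at […] for 1 h, washed, then exposed to LPS for 24 h. MTT 0.5 mg/ml added for 4 h, formazan dissolved in DMSO, absorbance read at 570 nm.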

[3] = test system: RAW264.7; assay: Antioxidant activity in lipopolysaccharide-stimulated mouse RAW264.7 cells assessed as decrease in ROS level at 0.1 to 10 uM using DCFH-DA by fluorescence assay
Method in brief: (§2)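 RAW 264.7 cells (DMEM, 10% FBS, penicillin-streptomycin) seeded for 24 h, then treated with compounds at […] with or without LPS […]. Loaded with […] DCFH-DA for 20 min at 37 °C in 5% CO2, washed three times with PBS. Fluorescence read at ex488/em525 by laser scanning microscopy and quantified on a microplate reader.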

[4] = test system: RAW264.7; assay: Inhibition of LPS-induced P67phox protein expression in mouse RAW264.7 cells compound pretreated for 1 hr before LPS challenge by Western blot analysis; method in brief: as §1
[5] = test system: RAW264.7; assay: Antioxidant activity in lipopolysaccharide-stimulated mouse RAW264.7 cells assessed as decrease in ROS level using DCFH-DA by fluorescence assay; method in brief: as §2

Compound | inhibition [1] | Activity [2] | Activity [3] | inhibition [4] | Activity [5]
COc1cc(C(C)=O)ccc1O | inactive | inactive | inactive |  | 
COc1cc(C(C)=O)cc(/C=[N+](\[O-])C(C)(C)C)c1O | inactive |  | inactive |  | 
COc1cc(C(C)=O)cc(CNc2cc(C(C)=O)cc(OC)c2O)c1O |  | Active |  | Dose-dependent effect | Dose-dependent effect
COc1cc(C(C)=O)cc(NC(=O)CCCC[C@@H]2CCSS2)c1O |  | Active |  | Dose-dependent effect | Dose-dependent effect
